Measurements: ChEMBL document CHEMBL4342528, “Discovery of a First-in-Class Protein Arginine Methyltransferase 6 (PRMT6) Covalent Inhibitor” (J Med Chem, 2020)
The source made the active and inactive calls. No cut-off for these calls is given here.

Experiments:
[1] = target: T1, Protein arginine N-methyltransferase 6 (Homo sapiens, UniProt Q96LA8); assay: Inhibition of PRMT6 (unknown origin) assessed as reduction in incorporation of [3H]-labeled methyl group into biotinylated substrate using [3H-SAM] at 50 uM incubated for 1 hr by scintillation proximity assay relative to control
In short: (§1)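 Panel of 33 methyltransferases (22 PKMTs, 3 DNMTs, 8 PRMTs), each tested at 10 and 50 μM compound. Activity was read as ³H-methyl transfer from ³H-SAM in a radiometric assay done as previously described.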
Target sequence in this assay (Q96LA8 whole entry, looked up): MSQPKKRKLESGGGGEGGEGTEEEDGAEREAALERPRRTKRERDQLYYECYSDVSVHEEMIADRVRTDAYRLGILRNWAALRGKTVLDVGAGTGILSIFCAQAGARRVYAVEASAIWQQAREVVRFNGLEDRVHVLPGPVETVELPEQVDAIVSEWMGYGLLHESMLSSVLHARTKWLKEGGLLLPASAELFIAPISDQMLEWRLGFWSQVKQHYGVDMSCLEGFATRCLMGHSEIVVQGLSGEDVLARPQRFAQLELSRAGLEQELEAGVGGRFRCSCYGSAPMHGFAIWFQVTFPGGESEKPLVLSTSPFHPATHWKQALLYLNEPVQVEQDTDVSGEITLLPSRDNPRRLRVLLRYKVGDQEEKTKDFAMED

[2] = target: T2, Protein arginine N-methyltransferase 3 (Homo sapiens, UniProt O60678); assay: Inhibition of PRMT3 (unknown origin) assessed as reduction in incorporation of [3H]-labeled methyl group into biotinylated substrate using [3H-SAM] at 50 uM incubated for 1 hr by scintillation proximity assay relative to control; in short: as §1
Target sequence in this assay (O60678 2-531 limits assumed): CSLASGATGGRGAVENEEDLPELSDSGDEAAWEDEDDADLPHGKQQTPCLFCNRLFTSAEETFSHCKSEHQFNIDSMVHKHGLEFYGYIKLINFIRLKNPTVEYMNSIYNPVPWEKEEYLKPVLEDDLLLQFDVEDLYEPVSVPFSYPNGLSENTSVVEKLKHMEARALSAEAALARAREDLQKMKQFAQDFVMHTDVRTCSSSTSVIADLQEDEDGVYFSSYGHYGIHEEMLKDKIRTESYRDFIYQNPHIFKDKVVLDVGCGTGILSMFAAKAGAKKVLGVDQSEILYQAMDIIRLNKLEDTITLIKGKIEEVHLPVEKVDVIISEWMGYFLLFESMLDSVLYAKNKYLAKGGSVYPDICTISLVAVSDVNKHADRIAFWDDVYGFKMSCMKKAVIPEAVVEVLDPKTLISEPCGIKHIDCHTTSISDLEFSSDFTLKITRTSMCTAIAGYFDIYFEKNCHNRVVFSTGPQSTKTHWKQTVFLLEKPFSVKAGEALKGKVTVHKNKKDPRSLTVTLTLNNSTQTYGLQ

[3] = target: T2, Protein arginine N-methyltransferase 3; assay: Inhibition of human PRMT3 using [3H]SAM as donor and [3H]methylated biotin-labeled peptide as substrate by scintillation proximity assay
In short: (§2)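 Compound titrated into the reaction; 1 h enzyme–compound preincubation stated for PRMT6. Methylated peptide captured on streptavidin/scintillant-coated plates and counted (cpm). IC50 from concentration–response, triplicate, mean ± SD.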
Target sequence in this assay (O60678 whole entry): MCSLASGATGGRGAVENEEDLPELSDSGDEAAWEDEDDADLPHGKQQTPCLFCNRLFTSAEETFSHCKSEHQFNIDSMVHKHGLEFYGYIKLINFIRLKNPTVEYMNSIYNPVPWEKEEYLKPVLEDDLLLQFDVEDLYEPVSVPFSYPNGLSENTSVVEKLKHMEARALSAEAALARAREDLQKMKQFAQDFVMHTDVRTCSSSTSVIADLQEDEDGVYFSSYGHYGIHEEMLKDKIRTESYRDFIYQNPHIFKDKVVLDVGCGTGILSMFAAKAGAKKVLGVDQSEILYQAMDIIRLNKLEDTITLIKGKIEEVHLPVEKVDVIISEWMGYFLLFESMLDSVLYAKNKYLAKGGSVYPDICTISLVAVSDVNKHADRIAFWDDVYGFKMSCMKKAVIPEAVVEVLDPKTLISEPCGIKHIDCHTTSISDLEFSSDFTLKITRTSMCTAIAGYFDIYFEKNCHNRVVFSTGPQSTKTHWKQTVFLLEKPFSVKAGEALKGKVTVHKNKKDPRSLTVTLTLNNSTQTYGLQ

[4] = target: T1, Protein arginine N-methyltransferase 6; assay: Covalent binding affinity to human PRMT6 assessed as covalent adduct. formation at 300 uM pre-incubated for 1 hr by mass spectrometry
In short: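 PRMT protein at 15 μM was incubated 1 h at room temperature with a 20-fold molar excess of inhibitor (300 μM). The reaction was quenched with 0.1% aqueous TFA, separated by HPLC (5–95% acetonitrile in water) and analysed by ESI time-of-flight LC/MS for protein–ligand adduct mass.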
Target sequence in this assay (Q96LA8 whole entry, looked up): as the sequence (Q96LA8 whole entry, looked up) above

[5] = target: T3, Protein arginine N-methyltransferase 1 (Homo sapiens, UniProt Q99873); assay: Inhibition of human PRMT1 using [3H]SAM as donor and [3H]methylated biotin-labeled peptide as substrate by scintillation proximity assay
Target sequence in this assay (Q99873 whole entry): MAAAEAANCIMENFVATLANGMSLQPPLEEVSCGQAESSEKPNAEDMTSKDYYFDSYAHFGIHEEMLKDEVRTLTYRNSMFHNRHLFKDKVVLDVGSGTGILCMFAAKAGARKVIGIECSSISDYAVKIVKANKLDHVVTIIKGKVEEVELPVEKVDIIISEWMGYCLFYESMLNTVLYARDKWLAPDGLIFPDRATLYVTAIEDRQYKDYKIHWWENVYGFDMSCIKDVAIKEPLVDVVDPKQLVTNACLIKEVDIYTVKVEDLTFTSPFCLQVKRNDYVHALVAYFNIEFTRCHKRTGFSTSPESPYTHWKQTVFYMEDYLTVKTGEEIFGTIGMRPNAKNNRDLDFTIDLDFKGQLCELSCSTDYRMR

[6] = target: T4, Protein arginine N-methyltransferase 8 (Homo sapiens, UniProt Q9NR22); assay: Inhibition of PRMT8 (unknown origin) assessed as reduction in incorporation of [3H]-labeled methyl group into biotinylated substrate using [3H-SAM] at 50 uM incubated for 1 hr by scintillation proximity assay relative to control; in short: as §1
Target sequence in this assay (Q9NR22 2-394 limits assumed): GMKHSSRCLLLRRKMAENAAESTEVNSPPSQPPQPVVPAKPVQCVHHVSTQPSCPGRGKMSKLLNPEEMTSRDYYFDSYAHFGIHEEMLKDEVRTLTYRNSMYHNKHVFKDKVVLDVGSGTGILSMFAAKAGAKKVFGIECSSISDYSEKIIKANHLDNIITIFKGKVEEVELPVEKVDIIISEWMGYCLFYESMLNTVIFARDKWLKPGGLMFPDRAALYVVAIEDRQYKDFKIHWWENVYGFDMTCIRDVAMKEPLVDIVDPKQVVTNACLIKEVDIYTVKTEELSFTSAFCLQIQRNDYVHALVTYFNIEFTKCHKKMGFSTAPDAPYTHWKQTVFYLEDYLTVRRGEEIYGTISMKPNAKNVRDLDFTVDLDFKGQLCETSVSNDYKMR

[7] = target: T4, Protein arginine N-methyltransferase 8; assay: Inhibition of human PRMT8 using [3H]SAM as donor and [3H]methylated biotin-labeled peptide as substrate by scintillation proximity assay
In short: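 Radiometric SPA: ³H-methyl transfer from ³H-SAM to biotin-labeled peptide, captured on streptavidin/scintillant-coated plate, counts per minute read; substrate and cofactor each at their Km for the enzyme; compound titrated; IC50 from triplicate determinations, mean ± SD.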
Target sequence in this assay (Q9NR22 whole entry): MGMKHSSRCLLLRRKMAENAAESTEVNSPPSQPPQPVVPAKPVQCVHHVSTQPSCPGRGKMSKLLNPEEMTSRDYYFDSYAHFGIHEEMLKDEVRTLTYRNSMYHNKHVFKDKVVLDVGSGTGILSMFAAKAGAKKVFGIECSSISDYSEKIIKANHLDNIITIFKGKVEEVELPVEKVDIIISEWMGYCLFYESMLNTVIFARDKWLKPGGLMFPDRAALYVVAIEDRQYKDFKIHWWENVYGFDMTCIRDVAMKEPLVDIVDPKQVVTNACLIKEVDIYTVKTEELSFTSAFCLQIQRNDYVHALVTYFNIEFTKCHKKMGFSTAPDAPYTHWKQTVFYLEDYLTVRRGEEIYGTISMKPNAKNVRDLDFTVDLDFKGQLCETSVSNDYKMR

MCF7 = assay: Toxicity in human MCF7 cells assessed as reduction in cell viability up to 20 uM incubated for 3 days by CCK8 assay; type: cell-based; conditions: mcf7, 72 h
In short: (§3)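 Cells seeded 1×10^4 per well in triplicate, treated after 24 h with serial dilutions from 20 μM for 3 days; CCK-8 (WST-8) added, 4 h at 37 °C, absorbance at 450 nm; mean ± SD of three replicate experiments.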

[8] = target: T1, Protein arginine N-methyltransferase 6; assay: Inhibition of Flag-tagged PRMT6 (unknown origin) expressed in HEK293 cells at 0.1 to 10 uM incubated for 20 hrs assessed as reduction in H3R2me2a levels; type: cell-based
Target sequence in this assay (Q96LA8 whole entry, looked up): as the sequence (Q96LA8 whole entry, looked up) above

[9] = target: T1, Protein arginine N-methyltransferase 6; assay: […] inhibition of human PRMT6 pre-incubated for 1 to 30 mins using [3H]SAM as donor and [3H]methylated biotin-labeled peptide as substrate by scintillation proximity assay
Target sequence in this assay (Q96LA8 whole entry, looked up): as above

[10] = target: T5, Histone-arginine methyltransferase CARM1 (Homo sapiens) (UniProt Q86X55); assay: Inhibition of PRMT4 (unknown origin) assessed as reduction in incorporation of [3H]-labeled methyl group into biotinylated substrate using [3H-SAM] at 50 uM incubated for 1 hr by scintillation proximity assay relative to control; in short: as §1
T5 sequence (whole entry): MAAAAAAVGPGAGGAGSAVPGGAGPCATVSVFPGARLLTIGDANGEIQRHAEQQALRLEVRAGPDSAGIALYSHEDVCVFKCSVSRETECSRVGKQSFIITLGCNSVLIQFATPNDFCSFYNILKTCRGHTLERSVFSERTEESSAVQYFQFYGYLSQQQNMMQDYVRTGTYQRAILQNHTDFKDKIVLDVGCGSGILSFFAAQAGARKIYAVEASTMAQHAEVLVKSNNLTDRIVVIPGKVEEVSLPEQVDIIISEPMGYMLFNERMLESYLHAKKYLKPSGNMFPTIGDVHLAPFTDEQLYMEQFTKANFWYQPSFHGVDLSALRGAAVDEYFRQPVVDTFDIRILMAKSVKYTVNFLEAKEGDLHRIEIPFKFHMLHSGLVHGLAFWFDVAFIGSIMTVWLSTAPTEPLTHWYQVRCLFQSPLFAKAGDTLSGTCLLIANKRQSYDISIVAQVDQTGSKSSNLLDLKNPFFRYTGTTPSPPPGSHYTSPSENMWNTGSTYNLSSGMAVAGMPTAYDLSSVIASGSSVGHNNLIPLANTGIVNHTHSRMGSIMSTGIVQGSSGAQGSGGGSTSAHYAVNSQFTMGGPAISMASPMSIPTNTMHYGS

[11] = target: T6, Histone-arginine methyltransferase CARM1 (Homo sapiens, UniProt Q86X55); assay: Inhibition of human PRMT4 using [3H]SAM as donor and [3H]methylated biotin-labeled peptide as substrate by scintillation proximity assay; in short: as §2
T6 sequence (Q86X55 whole entry): T5 sequence (whole entry)

[12] = target: T5, Histone-arginine methyltransferase CARM1 (Homo sapiens); assay: Inhibition of PRMT4 (unknown origin) assessed as reduction in incorporation of [3H]-labeled methyl group into biotinylated substrate using [3H-SAM] at 10 uM incubated for 1 hr by scintillation proximity assay; in short: as §1
[13] = target: T2, Protein arginine N-methyltransferase 3; assay: Inhibition of PRMT3 (unknown origin) assessed as reduction in incorporation of [3H]-labeled methyl group into biotinylated substrate using [3H-SAM] at 10 uM incubated for 1 hr by scintillation proximity assay; in short: as §1
Target sequence in this assay (O60678 2-531 limits assumed): as the sequence (O60678 2-531 limits assumed) above

HEK-293T = assay: Toxicity in HEK293T cells assessed as reduction in cell viability up to 20 uM incubated for 3 days by CCK8 assay; type: cell-based; conditions: human, 72 h; in short: as §3
[14] = target: T1, Protein arginine N-methyltransferase 6; assay: Inhibition of human PRMT6 using [3H]SAM as donor and [3H]methylated biotin-labeled peptide as substrate by scintillation proximity assay; conditions: read-out: IC50; in short: as §2
Target sequence in this assay (Q96LA8 whole entry): as the sequence (Q96LA8 whole entry, looked up) above

[15] = target: T5, Histone-arginine methyltransferase CARM1 (Homo sapiens); assay: Inhibition of PRMT4 in human MCF7 cells assessed as reduction in BAF155 asymmetric dimethylation at 0.2 to 20 uM incubated for 2 days; type: cell-based
[16] = target: T4, Protein arginine N-methyltransferase 8; assay: Inhibition of PRMT8 (unknown origin) assessed as reduction in incorporation of [3H]-labeled methyl group into biotinylated substrate using [3H-SAM] at 10 uM incubated for 1 hr by scintillation proximity assay; in short: as §1
Target sequence in this assay (Q9NR22 2-394 limits assumed): as the sequence (Q9NR22 2-394 limits assumed) above

[17] = target: T1, Protein arginine N-methyltransferase 6; assay: Inhibition of PRMT6 (unknown origin) assessed as reduction in incorporation of [3H]-labeled methyl group into biotinylated substrate using [3H-SAM] at 10 uM incubated for 1 hr by scintillation proximity assay; in short: as §1
Target sequence in this assay (Q96LA8 whole entry, looked up): as the sequence (Q96LA8 whole entry, looked up) above

PNT2 = assay: Toxicity in human PNT2 cells assessed as reduction in cell viability up to 20 uM incubated for 3 days by CCK8 assay; type: cell-based; conditions: pnt2, 72 h; in short: as §3
[18] = target: T1, Protein arginine N-methyltransferase 6; assay: Time dependent inhibition of human PRMT6 pre-incubated for 1 to 30 mins using [3H]SAM as donor and [3H]methylated biotin-labeled peptide as substrate by scintillation proximity assay
Target sequence in this assay (Q96LA8 whole entry, looked up): as above

[19] = target: T2, Protein arginine N-methyltransferase 3; assay: Inhibition of PRMT3 (unknown origin) expressed in HEK293T cells were co-transfected with GFP-tagged histone H4 peptide assessed as reduction in H4R3 arginine asymmetric dimethylation at 0.2 to 20 uM incubated for 20 hrs; type: cell-based
Target sequence in this assay (O60678 2-531 limits assumed): as the sequence (O60678 2-531 limits assumed) above

[20] = target: T3, Protein arginine N-methyltransferase 1; assay: Inhibition of PRMT1 in human MCF7 cells assessed as reduction in H4R3me2a levels incubated for 2 days by fluorescence based assay; type: cell-based
In short: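 MCF7 cells with endogenous PRMT1 were treated with compound for 2 days, with MS023 (1 μM) as positive control. The H4R3me2a fluorescence signal was normalized to H4 and fitted nonlinearly to give IC50.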

[21] = target: T5, Histone-arginine methyltransferase CARM1 (Homo sapiens); assay: Inhibition of PRMT4 in human MCF7 cells assessed as reduction in BAF155 asymmetric dimethylation at 2.2 to 20 uM incubated for 2 days; type: cell-based
[22] = target: T2, Protein arginine N-methyltransferase 3; assay: Inhibition of PRMT3 (unknown origin) expressed in HEK293T cells were co-transfected with GFP-tagged histone H4 peptide assessed as reduction in H4R3 arginine asymmetric dimethylation at 2.2 to 20 uM incubated for 20 hrs; type: cell-based
Target sequence in this assay (O60678 2-531 limits assumed): as above

[23] = target: T1, Protein arginine N-methyltransferase 6; assay: Inhibition of Flag-tagged PRMT6 (unknown origin) expressed in HEK293 cells at 2 uM incubated for 20 hrs assessed as reduction in H3R2me2a levels; type: cell-based
[24] = Inhibition of type 1 PRMT (unknown origin); parameters: species or system Homo sapiens
[25] = target: T5, Histone-arginine methyltransferase CARM1 (Homo sapiens); assay: Inhibition of PRMT4 in human MCF7 cells assessed as reduction in BAF155 asymmetric dimethylation at 2 uM incubated for 2 days; type: cell-based

SMILES | inhibition [1] [%] | IC50 [3] [µM] | Activity [4] | IC50 [7] [µM] | Activity (MCF7) | inhibition [8] | IC50 [11] [µM] | Activity (HEK-293T) | IC50 [14] [µM] | inhibition [17] [%] | Activity (PNT2) | also measured
CCC(=O)Nc1cccc(-c2c[nH]cc2CN(C)CCN)c1 | > 80 | 15 | inactive | 0.13 | Non-Toxic | Active | 2 | Non-Toxic | 0.028 | > 40 | Non-Toxic | inhibition [2]: > 80%; IC50 [5]: 170 nM; inhibition [6]: > 80%; inhibition [9]: Active; inhibition [10]: > 80%; inhibition [12]: > 40%; inhibition [13]: > 40%; inhibition [15]: inactive; inhibition [16]: > 40%; TDI [18]: inactive; inhibition [19]: inactive; IC50 [20]: 6.7 µM; inhibition [20]: Dose-dependent effect
C=CC(=O)Nc1cccc(-c2c[nH]cc2CN(C)CCO)c1 | 80 | > 200 | inactive | 23 | Non-Toxic | inactive | 51 | Non-Toxic | 9.8 | 50 | Non-Toxic | inhibition [21]: inactive; inhibition [22]: inactive
CC(C)Oc1ccc(-c2c[nH]cc2CN(C)CCN)cc1 | – | – | – | – | – | – | – | – | – | – | – | inhibition [23]: Active; IC50 [24]: 4 to 119 nM
CNCCN1CCC(c2cc(CN(C)C(=O)c3cccc(Oc4ccccc4)c3)ccn2)CC1 | – | – | – | – | – | – | – | – | – | – | – | inhibition [25]: Active
